Test [1] concerns HCT-116. As to the kind of experiment: Diameter of zone of inhibition for cell colony formation of solid tumor HCT116 at the dose of 190 ug. The class given is functional, Homo sapiens. The method in brief: (§1)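 Soft agar disk diffusion: leukemia (L1210), solid tumor (HCT116, or colon H15) and normal fibroblast cells seeded in soft agar in separate 60 mm dishes. Compound applied to a filter paper disk (dose in μg/disk) set on the agar. Colony-formation inhibition zones read after 6–7 days at 37 °C. 200 zone units = 6.5 mm; 950 = total inhibition; a range marks partial colony shrinkage. n > 2 unless noted.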

Test [2] in a line: Diameter of zone of inhibition for cell colony formation of normal fibroblast at the dose of 190 ug; Range is 0-12.35. The class given is functional, Homo sapiens. The method in brief:
as §1

In a further test the test system is SW-620. Nature of the test: Growth inhibitory activity against human colon SW620 cell line. It counts as functional. In short, it runs like this:
(§2)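 Cell-line screen run at NCI by published procedures. […] The mean graph midpoint is taken across all human cancer cell lines successfully tested.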

The next test relates to MCF7. Nature of the test: Growth inhibitory activity against human breast MCF-7 cell line. The class given is functional. In short, it runs like this:
as §2

The subject of a further test is HL-60. Nature of the test: Growth inhibitory activity against human leukemia HL-60 (TB) cell line. It counts as functional. Also on record: unit not given here.
In another test the test system is RXF 393. As to the kind of experiment: Growth inhibitory activity against human renal RXF-393 cell line. It counts as functional. The method in brief: as §2
In the next test the test system is HT-29. As to the kind of experiment: Growth inhibitory activity against human colon HT-29 cell line. The class given is functional. The method in brief:
as §2

The nature of test [3]: Diameter of zone of inhibition for cell colony formation of normal fibroblast at the dose of 190 ug; Range is 0-13.65. The class given is functional, Homo sapiens. The method in brief:
as §1

For test [4], the system named is Panel (Carcinoma cell lines). Nature of the test: Mean graph mid point value for cytotoxic activity against human cancer cell lines was determined. The class given is functional. In short, it runs like this: as §2
The test system of the next test is NCI-H522. Nature of the test: Growth inhibitory activity against human lung NCI-H522 cell line. It counts as functional. The method in brief:
as §2

Test [5] relates to HCT-116. Nature of the test: Growth inhibitory activity against human colon HCT116 cell line. It counts as functional. In short, it runs like this:
as §2

Test [6] concerns L1210. As to the kind of experiment: Diameter of zone of inhibition for cell colony formation of leukemia L1210 at the dose of 190 ug; Range is 0-5.525. The class given is functional, Mus musculus. The method in brief: as §1
Test [7] concerns L1210. As to the kind of experiment: Diameter of zone of inhibition for cell colony formation of leukemia L1210 at the dose of 210 ug; Range is 3.75-5.525. It counts as functional, Mus musculus. In short, it runs like this: as §1
In test [8] the test system is HCT-116. Nature of the test: Diameter of zone of inhibition for cell colony formation of solid tumor HCT116 at the dose of 210 ug. The class given is functional, Homo sapiens. The method in brief: (§3)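 HCT116, L1210 leukaemia and normal fibroblast cells were seeded in soft agar in separate 60 mm dishes. The compound was applied to a filter-paper disk laid on the agar. Colony-formation inhibition zones were read after 6–7 days at 37 °C and expressed in zone units (200 units = 6.5 mm; 950 = total inhibition; 0 = none). n > 2 unless otherwise indicated.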

A short description of test [9]: Diameter of zone of inhibition for cell colony formation of normal fibroblast at the dose of 210 ug; Range is 0-13.975. It counts as functional, Homo sapiens. The method in brief: as §1
The subject of test [10] is L1210. As to the kind of experiment: Diameter of zone of inhibition for cell colony formation of leukemia L1210 at the dose of 210 ug; Range is 0-8.125. It counts as functional, Mus musculus. In short, it runs like this: as §1
A short description of test [11]: Diameter of zone of inhibition for cell colony formation of normal fibroblast at the dose of 210 ug. It counts as functional, Homo sapiens. The method in brief: as §1
For test [12], the system named is HCT-116. Nature of the test: Diameter of zone of inhibition for cell colony formation of solid tumor HCT116 at the dose of 190 ug; Range is 22.75-24.375. The class given is functional, Homo sapiens. The method in brief:
as §3

A short description of test [13]: Diameter of zone of inhibition for cell colony formation of normal fibroblast at the dose of 190 ug; Range is 0-10.25. It counts as functional, Homo sapiens. In short, it runs like this: as §1
Test [14] has as its system L1210. Nature of the test: Diameter of zone of inhibition for cell colony formation of leukemia L1210 at the dose of 190 ug. The class given is functional, Mus musculus. In short, it runs like this: as §1
The nature of test [15]: Diameter of zone of inhibition for cell colony formation of normal fibroblast at the dose of 190 ug. It counts as functional, Homo sapiens. In short, it runs like this:
as §1

The nature of test [16]: Diameter of zone of inhibition for cell colony formation of normal fibroblast at the dose of 190 ug; Range is 0-12.025. It counts as functional, Homo sapiens. In short, it runs like this: as §1
The nature of test [17]: Diameter of zone of inhibition for cell colony formation of normal fibroblast at the dose of 200 ug. It counts as functional, Homo sapiens. In short, it runs like this:
as §1

The test system of test [18] is HCT-116. As to the kind of experiment: Diameter of zone of inhibition for cell colony formation of solid tumor HCT116 at the dose of 200 ug. The class given is functional, Homo sapiens. In short, it runs like this:
as §3

In test [19] the test system is L1210. As to the kind of experiment: Diameter of zone of inhibition for cell colony formation of leukemia L1210 at the dose of 200 ug. The class given is functional, Mus musculus. The method in brief:
as §1

The nature of test [20]: Diameter of zone of inhibition for cell colony formation of normal fibroblast at the dose of 210 ug; Range is 0-9.425. It counts as functional, Homo sapiens. In short, it runs like this:
as §1

Test [21] relates to L1210. As to the kind of experiment: Diameter of zone of inhibition for cell colony formation of leukemia L1210 at the dose of 210 ug; Range is 6.5-8.125. It counts as functional, Mus musculus. The method in brief: as §1
The test system of test [22] is L1210. Nature of the test: Diameter of zone of inhibition for cell colony formation of leukemia L1210 at the dose of 190 ug; Range is 0-6.825. The class given is functional, Mus musculus. In short, it runs like this:
as §1

Test [23] in a line: Diameter of zone of inhibition for cell colony formation of normal fibroblast at the dose of 190 ug; Range is 0-8.775. The class given is functional, Homo sapiens. In short, it runs like this:
as §1

A further test concerns Mus musculus. As to the kind of experiment: Tumor growth delay of human HCT116 colorectal carcinoma in mice after intravenous administration at dose of 100 mg/kg. It counts as functional.

Take `Cc1ccc(S(=O)(=O)NC(=O)c2ccc(Cl)cc2Cl)cc1Cl`: the Inhibition stood at 18.52 mm in the test with HCT-116 [1] and 12.35 mm in test [2].
On to `COc1ccc(S(=O)(=O)NC(=O)c2ccc(Cl)cc2Cl)cc1`, for which the GI50 with SW-620 was found to be 9.5 µM; with MCF7 it was 23.9 µM; in the test with HL-60, 38.9; with RXF 393, 6.4 µM; with HT-29, 41.5 µM; in the test with NCI-H522, 39.6 µM. In addition, in the test with HCT-116 [5], the GI50 is 3.5 µM. In addition, the results for the Inhibition (in test [3]; in the test on HCT-116 [1]; in the test with L1210 [6]) were 13.65 mm, 21.12 mm and 5.52 mm, respectively. The compound further returned an MGM in test [4] of 28.8.
On to `O=C(NS(=O)(=O)c1ccc(Br)cc1)c1ccc(Cl)cc1Cl`, for which the Inhibition in the test with L1210 [7] was 5.52 mm; in the test with HCT-116 [8], 20.15 mm; in test [9] it was 13.97 mm.
With `Nc1cc(Cl)ccc1C(=O)NS(=O)(=O)c1ccc(Cl)cc1`, the Inhibition with L1210 [10] was 8.12 mm; in the test on HCT-116 [8], 19.82 mm; in [11] it was 8.77 mm.
With `Cc1cc(Br)ccc1C(=O)NS(=O)(=O)c1ccc(Cl)cc1`, the Inhibition was 24.37 mm in the test on HCT-116 [12], 10.25 mm in [13] and 0 mm in the test on L1210 [14].
Regarding `CN(C)c1ccc(C(=O)NS(=O)(=O)c2ccc(Cl)cc2)cc1`, the Inhibition in test [15] came out at 0 mm; in the test on HCT-116 [1], 11.7 mm; with L1210 [14], 5.85 mm.
Take `Cc1cc(Cl)ccc1C(=O)NS(=O)(=O)c1ccc(Cl)cc1`: the GI50 in the test with SW-620 worked out at 37.9 µM; with MCF7, 17.7 µM; in the test on HL-60 it was 49.5; with RXF 393, 8.6 µM; with HT-29, 100 µM; with NCI-H522, 100 µM. The same compound returned a GI50 in the test on HCT-116 [5] of 9.7 µM. Further, the MGM in test [4] was determined as 41.7.
With `O=C(NS(=O)(=O)c1cccc(-c2ccccc2)c1)c1ccc(Cl)cc1Cl`, the figures for the Inhibition (in test [16]; with HCT-116 [1]; with L1210 [14]) were 12.02 mm, 19.5 mm and 0 mm, respectively.
Regarding `O=C(NS(=O)(=O)c1cc([N+](=O)[O-])ccc1Cl)c1ccc(Cl)cc1Cl`, the Inhibition (in test [17]; in the test on HCT-116 [18]; with L1210 [19]) was 0 mm throughout.
As for `O=C(NS(=O)(=O)c1ccc(-c2ccccc2)cc1)c1ccc(Cl)cc1Cl`, the figures for the Inhibition (in test [20]; with L1210 [21]; in the test on HCT-116 [8]) were 9.42 mm, 8.12 mm and 16.25 mm, respectively.
`O=C(NS(=O)(=O)c1ccc(Br)c(Br)c1)c1ccc(Cl)cc1Cl`: the Inhibition in the test with L1210 [22] came to 6.82 mm; in test [23] it was 8.77 mm; in the test with HCT-116 [1] it was 13.84 mm.
`O=C(NS(=O)(=O)c1ccc(Cl)cc1)c1ccc([N+](=O)[O-])cc1`: the Inhibition was 0 mm in test [15], 8.77 mm in the test on HCT-116 [1] and 6.5 mm in the test with L1210 [14].
Consider `CCc1c2c(nc3ccc(OC(=O)N4CCC(N5CCCCC5)CC4)cc13)-c1cc3c(c(=O)n1C2)COC(=O)[C@]3(O)CC.Cl`, for which the Growth delay in the test on Mus musculus was found to be 15 days.

(Values after ChEMBL document CHEMBL1138791, “Acyl sulfonamide anti-proliferatives: benzene substituent structure-activity relationships for a novel class of antitumor agents” (J Med Chem, 2004).)
